The text below walks through data of ChEMBL document CHEMBL1159067, “Benzimidazole- and indole-substituted 1,3'-bipyrrolidine benzamides as histamine H3 receptor antagonists” (Bioorg Med Chem Lett, 2010).

The target in series [1] is Histamine H3 receptor (Homo sapiens, UniProt Q9Y5N1). The series is described as follows: Displacement of [3H](R)-alpha-methylhistamine from human cloned histamine H3 receptor expressed in HEK293T cells by liquid scintillation spectrometry. In kind it is cell-based, HEK-293T. (In general: Displacement assays read how much labelled ligand stays bound in the presence of the test substance.)

Series [2] can be described thus: Aqueous solubility at pH 3.1. In kind it is physicochemical. The conditions noted are these: aqueous medium.
The nature of series [3]: Blood-brain barrier permeability by PAMPA-BBB assay. In kind it is ADME. The gist of the method:
(§1)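 Passive permeability was measured by PAMPA, or by its blood–brain barrier variant PAMPA–BBB. Each gives effective permeability in units of 10^-6 cm/s.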
In general terms: The PAMPA barrier holds no transporters, so it reflects passive diffusion.

The nature of series [4]: Permeability by PAMPA. In kind it is ADME. The conditions noted are these: read-out: permeability. Summed up:
as §1

Series [5] in a line: Permeability across apical to basolateral side of human Caco-2 cell membrane. In kind it is ADME, cell-based. The conditions noted are these: read-out: permeability. (Caco-2 monolayers are a common model of the intestinal barrier.)
The test system of the next series is Caco-2. Briefly: Ratio of permeability across basolateral to apical side over apical to basolateral side of human Caco-2 cell membrane.
A short description of series [6]: AUC in rat at 10 mg/kg, po. In kind it is ADME, organism-based. Details: dose 10 mg/kg, route oral. The conditions noted are these: plasma.
A short description of series [7]: Tmax in rat at 10 mg/kg, po. In kind it is ADME, organism-based. Details: dose 10 mg/kg, route oral. The settings on record: in vivo.
Series [8] is described as follows: Fraction unbound in rat brain at 10 mg/kg, ip. Type of series: ADME, organism-based. Details: dose 10 mg/kg, route intraperitoneal.
A short description of series [9]: Plasma clearance in rat at 2 mg/kg, iv. Type of series: ADME, organism-based. Details: dose 2 mg/kg, route intravenous.
The nature of series [10]: Cmax in rat at 10 mg/kg, po. In kind it is ADME, organism-based. The arrangement: dose 10 mg/kg, route oral. The conditions noted are these: in vivo.
The nature of series [11]: Half life in rat at 10 mg/kg, po. Type of series: ADME, organism-based. The settings on record: in vivo. Details: dose 10 mg/kg, route oral.
A short description of series [12]: Oral bioavailability in rat at 10 mg/kg. Type of series: ADME, organism-based. The conditions noted are these: in vivo.
Series [13] can be described thus: Volume of distribution at steady state in rat at 2 mg/kg, iv. In kind it is ADME, organism-based. The arrangement: dose 2 mg/kg, route intravenous. The settings on record: in vivo, read-out: Vdss.
A short description of series [14]: AUC in rat brain at 10 mg/kg, ip. Type of series: ADME, organism-based. Details: dose 10 mg/kg, route intraperitoneal.
Series [15] can be described thus: Tmax in rat plasma at 10 mg/kg, ip. In kind it is ADME, organism-based. Details: dose 10 mg/kg, route intraperitoneal.
Series [16] can be described thus: Cmax in rat brain at 10 mg/kg, ip. Type of series: ADME, organism-based. Details: dose 10 mg/kg, route intraperitoneal.
A short description of series [17]: Tmax in rat brain at 10 mg/kg, ip. The arrangement: dose 10 mg/kg, route intraperitoneal. In kind it is ADME, organism-based.
Series [18] can be described thus: AUC in rat plasma at 10 mg/kg, ip. Type of series: ADME, organism-based. The arrangement: dose 10 mg/kg, route intraperitoneal.
A short description of series [19]: Cmax in rat plasma at 10 mg/kg, ip. In kind it is ADME, organism-based. Details: dose 10 mg/kg, route intraperitoneal.
The nature of series [20]: AUC in rat brain at 30 mg/kg, ip. The arrangement: dose 30 mg/kg, route intraperitoneal. In kind it is ADME, organism-based.
Series [21] in a line: Ratio of AUC in rat brain to plasma at 30 mg/kg, ip. Type of series: ADME, organism-based. Details: dose 30 mg/kg, route intraperitoneal. The conditions noted are these: brain and plasma. The gist of the method:
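Rats given a single 30 mg/kg intraperitoneal injection. Brain and plasma exposure were measured, with Cmax and Tmax recorded for each. The ratio is brain AUC (h ng/mL) divided by plasma AUC.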

A short description of series [22]: Tmax in rat brain at 30 mg/kg, ip. In kind it is ADME, organism-based. Details: dose 30 mg/kg, route intraperitoneal.
Series [23] is described as follows: Fraction unbound in rat brain at 30 mg/kg, ip. In kind it is ADME, organism-based. Details: dose 30 mg/kg, route intraperitoneal.
Series [24] in a line: Cmax in rat brain at 30 mg/kg, ip. Details: dose 30 mg/kg, route intraperitoneal. In kind it is ADME, organism-based.
Series [25] in a line: Tmax in rat plasma at 30 mg/kg, ip. Type of series: ADME, organism-based. Details: dose 30 mg/kg, route intraperitoneal.
Series [26] addresses Histamine H3 receptor (Rattus norvegicus, UniProt Q9QYN8). Briefly: Binding affinity to rat histamine H3 receptor.
Series [27] relates to Rattus norvegicus. The series is described as follows: Reversal of delay-induced retention deficit behavior in ip dosed rat assessed as differential novel and familiar object recognition. Type of series: functional. The settings on record: read-out: MED. The gist of the method:
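Rats received test compound ip at 0.1, 0.3, 1 or 3 mg/kg, or vehicle, before the learning trial. Exploration of the novel and familiar objects was then scored. Groups were compared with vehicle, with significance at p <0.03 and p <0.005.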

In series [28] the test system is Rattus norvegicus. The series is described as follows: Decrease in (R)-alpha-methylhistamine-induced water intake in rat at 10 mg/kg, ip. Type of series: functional, organism-based. Details: dose 10 mg/kg. Summed up: (§2)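 Water intake was induced in rats by the H3R agonist (R)-α-methylhistamine, which acts via central H3R. Antagonist was dosed ip. Significance was p <0.05 versus vehicle and versus (R)-α-methylhistamine alone.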

The test system of series [29] is Rattus norvegicus. The series is described as follows: Decrease in (R)-alpha-methylhistamine-induced water intake in rat at 30 mg/kg, ip. The arrangement: dose 30 mg/kg. Type of series: functional, organism-based. Summed up:
as §2

The nature of series [30]: Cmax in rat plasma at 30 mg/kg, ip. In kind it is ADME, organism-based. Details: dose 30 mg/kg, route intraperitoneal.
Series [31] in a line: AUC in rat plasma at 30 mg/kg, ip. In kind it is ADME, organism-based. Details: dose 30 mg/kg, route intraperitoneal.

Converted amounts (≈) assume the structure as drawn. The source made the active and inactive calls. The rule behind the calls is not given here. Bounds are passed on as bounds.

Sequence of Histamine H3 receptor (Homo sapiens, UniProt Q9Y5N1) (Q9Y5N1 whole entry): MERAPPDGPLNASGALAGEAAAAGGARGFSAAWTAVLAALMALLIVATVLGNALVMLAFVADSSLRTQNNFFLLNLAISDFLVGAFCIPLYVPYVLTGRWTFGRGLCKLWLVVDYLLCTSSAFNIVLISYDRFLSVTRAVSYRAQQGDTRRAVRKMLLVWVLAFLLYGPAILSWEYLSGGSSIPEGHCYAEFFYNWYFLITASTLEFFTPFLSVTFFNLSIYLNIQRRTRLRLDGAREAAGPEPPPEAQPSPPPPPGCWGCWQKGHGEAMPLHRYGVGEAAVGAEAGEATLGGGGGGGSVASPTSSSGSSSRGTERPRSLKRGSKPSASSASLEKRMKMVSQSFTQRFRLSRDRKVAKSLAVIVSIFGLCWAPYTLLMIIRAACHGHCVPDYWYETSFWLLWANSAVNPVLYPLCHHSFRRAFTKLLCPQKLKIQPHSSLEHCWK
Sequence of Histamine H3 receptor (Rattus norvegicus, UniProt Q9QYN8) (Q9QYN8 whole entry): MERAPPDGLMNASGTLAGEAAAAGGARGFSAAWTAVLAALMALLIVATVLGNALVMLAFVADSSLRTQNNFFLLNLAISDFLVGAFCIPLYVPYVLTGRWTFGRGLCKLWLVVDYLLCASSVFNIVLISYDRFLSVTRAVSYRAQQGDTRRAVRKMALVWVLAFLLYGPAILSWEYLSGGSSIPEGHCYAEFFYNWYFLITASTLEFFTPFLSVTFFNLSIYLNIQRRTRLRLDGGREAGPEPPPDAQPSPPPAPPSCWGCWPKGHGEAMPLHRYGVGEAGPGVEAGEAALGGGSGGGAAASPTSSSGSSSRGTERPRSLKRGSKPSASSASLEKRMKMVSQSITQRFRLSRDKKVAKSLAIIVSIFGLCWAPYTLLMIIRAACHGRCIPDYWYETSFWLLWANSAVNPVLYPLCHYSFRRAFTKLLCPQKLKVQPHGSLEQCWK

At Histamine H3 receptor [1], `CN(CCO)C1CCN(C(=O)c2ccc(Cn3c(-c4ccccc4)nc4ccccc43)cc2)C1` (stereo unspecified) registered an inhibition constant (Ki) of 1.2 µM.
In [2], `O=C(c1ccc(Cn2ccc3ccc(Cl)cc32)cc1)N1CC[C@H](N2CCCC2)C1` gave a solubility of 13 µg/mL (≈ 31.9 µM). In series [3], this compound came in with a pBBB of 8.6 ×10⁻⁶ cm/s. Also, the affinity on Histamine H3 receptor [1] corresponds to a Ki of 0.15 µM. Also, the Papp in [4] amounted to 7.3 ×10⁻⁶ cm/s.
Regarding `CCN(C)C1CCN(C(=O)c2ccc(Cn3c(-c4ccccc4)nc4ccccc43)cc2)C1` (stereo unspecified), affinity on Histamine H3 receptor [1] was put at a Ki of 0.091 µM.
Same read-out and setting: with `Cc1nc2ccccc2n1Cc1ccc(C(=O)N2CCC(N(C)C)C2)cc1` (stereo unspecified) the figure was 0.017 µM.
For the compound `CN(C)C1CCN(C(=O)c2ccc(Cn3c(-c4ccccc4)nc4ccccc43)cc2)C1` (stereo unspecified), the solubility in series [2] is > 100 µg/mL. The Papp A→B in series [5] turned out to be 84.9 ×10⁻⁶ cm/s. Further, the Ratio in the series on Caco-2 is on record as 1.3. For the same compound, the pBBB in series [3] is on record as 9.4 ×10⁻⁶ cm/s. The compound further had a Ki on Histamine H3 receptor [1] of 0.1 µM. Also, the Papp in series [4] worked out at 4.4 ×10⁻⁶ cm/s.
Compound `CN(C)[C@H]1CCN(C(=O)c2ccc(Cn3c(-c4ccccc4)nc4ccccc43)cc2)C1` came in with a Ki at Histamine H3 receptor [1] of 0.065 µM.
Take `O=C(c1ccc(Cn2ccc3ccccc32)cc1)N1CC[C@H](N2CCCC2)C1`: the concentration in solution in [2] (solubility) was 28 µg/mL (≈ 75 µM). Further, in series [3], the pBBB worked out at 9.4 ×10⁻⁶ cm/s. The Ki on Histamine H3 receptor [1] amounted to 0.015 µM. Also, the Papp in series [4] amounted to 8.3 ×10⁻⁶ cm/s.
The compound `CN(C)[C@@H]1CCN(C(=O)c2ccc(Cn3c(-c4ccccc4)nc4ccccc43)cc2)C1` showed a Ki on Histamine H3 receptor [1] of 0.44 µM.
Take `Cc1nc2ccccc2n1Cc1ccc(C(=O)N2CC[C@H](N3CCCC3)C2)cc1`: the solubility in [2] worked out at 32 µg/mL (≈ 82.4 µM). In series [3], the pBBB is listed as 4 ×10⁻⁶ cm/s. Further, the Papp in series [4] worked out at 0.3 ×10⁻⁶ cm/s.
In turn, `O=C(c1ccc(Cn2c(-c3ccccc3)nc3ccccc32)cc1)N1CCC(N2CCCC2)C1` (stereo unspecified) showed a Ki on Histamine H3 receptor [1] of 0.01 µM.
`CN(C)C1CCN(C(=O)c2ccc(Cn3c(-c4ccccn4)nc4ccccc43)cc2)C1` (stereo unspecified) registered a Ki at Histamine H3 receptor [1] of 0.235 µM.
Turning to `O=C(c1ccc(Cn2ccc3cc(Cl)ccc32)cc1)N1CC[C@H](N2CCCC2)C1`, the solubility in [2] turned out to be 10 µg/mL (≈ 24.5 µM). This compound displayed a pBBB in [3] of 8.1 ×10⁻⁶ cm/s. The compound further returned a Ki on Histamine H3 receptor [1] of 0.13 µM. Further, in series [4], the Papp was found to be 7.8 ×10⁻⁶ cm/s.
The compound `O=C(c1cccc(Cn2cnc3ccccc32)c1)N1CCC(N2CCCC2)C1` (stereo unspecified) came in with a Ki on Histamine H3 receptor [1] of 0.4 µM.
The same measure, in the same setting: the result for `O=C(c1ccccc1Cn1cnc2ccccc21)N1CCC(N2CCCC2)C1` (stereo unspecified) reads 4 µM; that for `CN(C)C1CCN(C(=O)c2ccc(Cn3cnc4ccccc43)cc2)C1` (stereo unspecified), 0.39 µM.
`O=C(c1ccc(Cn2cnc3ccccc32)cc1)N1CC[C@H](N2CCCC2)C1`: the AUC in series [6] is 2740 ng·h/mL; in [14], 231 ng·h/mL; in series [18] it was 1040 ng·h/mL. This compound registered a solubility in [2] of 51 µg/mL (≈ 136 µM). Moreover, the Tmax in series [7] is 0.4 h; in [15] it was 1 h; in series [17], 1 h. Moreover, the fraction unbound in series [8] was found to be 0.138. Also, the clearance in [9] is 56 mL/min/kg. Further, the Cmax in series [10] is 1750 ng/mL; in series [16], 0.245 µM; in series [19], 388 ng/mL. Further, in series [11], the half-life was 1.3 h. The compound further returned a pBBB in [3] of 3.7 ×10⁻⁶ cm/s. For the same compound, in series [12], the bioavailability turned out to be 93%. In [13], the Vd was determined as 3.6 L/kg. Also, in series [4], the Papp is 0.3 ×10⁻⁶ cm/s.
With `O=C(c1ccc(Cn2ccc3cccc(Cl)c32)cc1)N1CC[C@H](N2CCCC2)C1`, the AUC in series [6] was 63 ng·h/mL; in series [20] it was 15000 ng·h/mL; in [31] it was 2180 ng·h/mL. In series [2], this compound displayed a solubility of 18 µg/mL (≈ 44.1 µM). Also, the Tmax in series [7] stood at 1.2 h; in series [22], 0.5 h; in series [25] it was 0.5 h. Besides, the Kp in series [21] was found to be 6.9. In [23], this compound returned a fraction unbound of 0.035. In addition, the Cmax in series [24] was 16 µM; in series [10], 22 ng/mL; in series [30], 1090 ng/mL. For the same compound, the clearance in series [9] stood at 112 mL/min/kg. The values for the Ki on Histamine H3 receptor [26] and at Histamine H3 receptor [1] were 0.0217 µM and 0.0025 µM, respectively. In addition, the half-life in series [11] was 1.9 h. The pBBB in series [3] amounted to 7 ×10⁻⁶ cm/s. The same compound yielded a bioavailability in [12] of 5%. In addition, in the series with Rattus norvegicus [27], the minimal effective dose came out at 0.3 mg/kg. Further, the Vd in series [13] was determined as 7.3 L/kg. Besides, the result in the series on Rattus norvegicus [28] and with Rattus norvegicus [29] was Active. Further, the Papp in series [4] is 6.5 ×10⁻⁶ cm/s.

Broadly, the Ki is the equilibrium dissociation constant of an inhibitor or competing ligand from its target. Read a low Ki as tighter binding. What is called solubility is how much of the substance goes into solution per volume. A higher solubility goes with a readily soluble substance. The AUC is the area under the concentration-time curve, a measure of exposure. Higher therefore signals high exposure. For orientation: Tmax means the time at which the peak concentration occurs. For orientation: fraction unbound means the share of the substance not bound to proteins or other matrix. The clearance is a measure of how efficiently the substance is removed, as volume per time. A low value points to inefficient removal. The Cmax is the maximum level reached in the sampled fluid or tissue. For orientation: half-life means the time in which the quantity being followed falls by half. High values mean slow decline, low ones rapid decline. What is called bioavailability is the share of a dose that reaches the circulation, judged against a reference dose that is usually intravenous. High values mean good availability, low ones poor availability. The term Kp denotes the ratio of the level in a tissue or fluid to that in plasma or blood.
